Data reported in ChEMBL document CHEMBL3616379, “From carbohydrates to drug-like fragments: Rational development of novel α-amylase inhibitors” (Bioorg Med Chem, 2015).
Each block holds one compound with its values, some of them ahead of it. The source made the active and inactive calls. No cut-off for these calls is given here.

Tests used:
[1] = target: T1, Pancreatic alpha-amylase (Sus scrofa, UniProt P00690); assay: Inhibition of porcine pancreatic alpha-amylase using soluble starch as substrate after 30 mins by Bernfeld method
T1 sequence (P00690 whole entry): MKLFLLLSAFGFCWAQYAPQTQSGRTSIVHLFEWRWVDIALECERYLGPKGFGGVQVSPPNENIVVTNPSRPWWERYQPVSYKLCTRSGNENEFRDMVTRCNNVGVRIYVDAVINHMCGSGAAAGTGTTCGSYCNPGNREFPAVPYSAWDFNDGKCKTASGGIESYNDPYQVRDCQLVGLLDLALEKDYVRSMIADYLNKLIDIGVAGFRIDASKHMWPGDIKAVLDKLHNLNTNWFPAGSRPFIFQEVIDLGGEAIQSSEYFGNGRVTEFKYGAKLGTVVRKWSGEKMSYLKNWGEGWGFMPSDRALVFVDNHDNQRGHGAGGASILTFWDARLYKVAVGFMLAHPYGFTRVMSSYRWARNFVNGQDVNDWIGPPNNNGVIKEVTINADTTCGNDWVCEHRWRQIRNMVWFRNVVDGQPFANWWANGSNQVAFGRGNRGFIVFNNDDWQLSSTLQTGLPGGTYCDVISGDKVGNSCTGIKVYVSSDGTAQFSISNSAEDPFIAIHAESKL

[2] = target: T2, Pancreatic alpha-amylase (Homo sapiens, UniProt P04746); assay: Inhibition of human pancreatic alpha-amylase expressed in Pichia pastoris using amylase as substrate preincubated with substrate for 10 mins followed by protein addition measured every 5 mins
T2 sequence (P04746 whole entry): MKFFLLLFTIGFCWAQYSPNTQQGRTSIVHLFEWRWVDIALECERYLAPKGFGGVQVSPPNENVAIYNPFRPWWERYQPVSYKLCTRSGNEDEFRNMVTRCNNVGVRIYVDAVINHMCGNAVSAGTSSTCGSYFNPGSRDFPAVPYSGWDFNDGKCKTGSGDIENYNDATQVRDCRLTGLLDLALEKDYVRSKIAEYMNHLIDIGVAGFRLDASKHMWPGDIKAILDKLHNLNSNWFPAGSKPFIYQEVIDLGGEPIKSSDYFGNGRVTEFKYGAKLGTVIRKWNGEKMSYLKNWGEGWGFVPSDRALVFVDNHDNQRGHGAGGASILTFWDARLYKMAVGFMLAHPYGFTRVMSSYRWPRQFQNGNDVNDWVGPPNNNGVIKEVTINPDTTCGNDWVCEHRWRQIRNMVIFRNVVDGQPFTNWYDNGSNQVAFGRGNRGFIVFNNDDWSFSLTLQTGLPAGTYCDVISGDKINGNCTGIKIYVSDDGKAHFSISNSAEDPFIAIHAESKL

[3] = target: T3, Alpha-amylase 1A (Homo sapiens, UniProt P0DUB6); assay: Inhibition of human salivary alpha-amylase using rice starch as substrate after 12 mins by microplate reader analysis
T3 sequence (P0DUB6 whole entry): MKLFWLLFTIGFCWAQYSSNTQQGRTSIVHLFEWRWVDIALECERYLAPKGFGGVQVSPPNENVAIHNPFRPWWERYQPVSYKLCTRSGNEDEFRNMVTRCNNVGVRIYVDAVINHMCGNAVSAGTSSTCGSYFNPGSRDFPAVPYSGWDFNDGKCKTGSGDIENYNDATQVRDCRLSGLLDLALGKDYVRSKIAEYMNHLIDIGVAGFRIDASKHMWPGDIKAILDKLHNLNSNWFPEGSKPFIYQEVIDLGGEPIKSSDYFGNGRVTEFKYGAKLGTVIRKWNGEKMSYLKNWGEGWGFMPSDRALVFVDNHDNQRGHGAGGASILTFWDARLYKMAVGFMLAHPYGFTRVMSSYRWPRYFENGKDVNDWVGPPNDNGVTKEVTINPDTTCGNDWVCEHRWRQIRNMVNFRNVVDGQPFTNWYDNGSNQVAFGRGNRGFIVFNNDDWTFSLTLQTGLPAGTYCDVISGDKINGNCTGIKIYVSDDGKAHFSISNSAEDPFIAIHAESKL

[4] = target: T2, Pancreatic alpha-amylase; assay: Competitive inhibition of human pancreatic alpha-amylase by double reciprocal plot analysis
[5] = target: T2, Pancreatic alpha-amylase; assay: Inhibition of human pancreatic alpha-amylase
[6] = target: T3, Alpha-amylase 1A; assay: Inhibition of human salivary alpha-amylase using GalG2CNP as substrate assessed as CNP liberation by spectrophotometric analysis
Outline: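 Chromogenic kinetic assay with 2 nM HSA and 0.75-4 mM GalG2CNP in 50 mM MES pH 6.0 with 5 mM Ca(OAc)2, 51.5 mM NaCl, 152 mM NaN3, 37°C. Substrate and inhibitor (DMSO dilutions) were premixed and the reaction started by adding enzyme. CNP release was followed continuously at 400 nm. IC50 was taken from a four-parameter logistic fit of fractional activity versus inhibitor level, three repeats.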

[7] = target: T3, Alpha-amylase 1A; assay: Non-competitive inhibition of human salivary alpha-amylase using GalG2CNP as substrate assessed as CNP liberation by Lineweaver-Burk plot analysis
Outline: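 Same HSA/GalG2CNP system: 2 nM enzyme, 0.75-4 mM substrate, 50 mM MES pH 6.0 with Ca(OAc)2, NaCl, NaN3, 37°C, CNP followed continuously at 400 nm, inhibitor added from DMSO. Inhibition type was assigned from Lineweaver-Burk plots.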

[8] = target: T2, Pancreatic alpha-amylase; assay: Inhibition of human pancreatic alpha-amylase assessed as hydrolysis of G3F by Dixon plot analysis
[9] = target: T4, Pancreatic alpha-amylase (Homo sapiens) (UniProt P04746); assay: Inhibition of human pancreatic alpha-amylase using CNPG3 as substrate at 50 mM by spectrophotometric analysis in presence of 20 mM MeG2F as donor compound and 50 mM 5FIdoF as acceptor compound relative to control
T4 sequence (whole entry): T2 sequence (P04746 whole entry)

[10] = target: T1, Pancreatic alpha-amylase; assay: Inhibition of porcine pancreatic alpha-amylase using DP17 amylose as substrate preincubated for 5 mins followed by substrate addition by copper-bicinchoninate method
[11] = target: Alpha-amylase type A isozyme (Hordeum vulgare, UniProt P00693); assay: Inhibition of recombinant barley alpha-amylase isozyme-1 using DP17 amylose as substrate preincubated for 5 mins followed by substrate addition by copper-bicinchoninate method
Sequence of Alpha-amylase type A isozyme (P00693 whole entry): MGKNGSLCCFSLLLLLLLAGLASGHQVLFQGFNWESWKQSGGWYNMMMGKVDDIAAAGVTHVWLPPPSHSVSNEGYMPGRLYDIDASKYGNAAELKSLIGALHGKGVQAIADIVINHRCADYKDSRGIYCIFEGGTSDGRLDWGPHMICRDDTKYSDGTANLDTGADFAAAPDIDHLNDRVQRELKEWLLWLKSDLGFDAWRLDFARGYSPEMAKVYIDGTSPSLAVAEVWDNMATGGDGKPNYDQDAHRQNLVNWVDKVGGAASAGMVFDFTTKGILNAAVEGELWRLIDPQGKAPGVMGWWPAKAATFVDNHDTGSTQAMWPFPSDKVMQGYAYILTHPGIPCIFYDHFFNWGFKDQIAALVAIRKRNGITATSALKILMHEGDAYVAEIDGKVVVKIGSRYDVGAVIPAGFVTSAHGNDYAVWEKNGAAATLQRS

[12] = target: T3, Alpha-amylase 1A; assay: Inhibition of human salivary alpha-amylase using GalG2CNP as substrate
[13] = target: T5, Alpha-amylase 1A (Homo sapiens) (UniProt P0DUB6); assay: Inhibition of human salivary alpha-amylase using GalG2CNP as substrate at 200 uM by UV-Vis spectrophotometric analysis
T5 sequence (whole entry): T3 sequence (P0DUB6 whole entry)
Outline: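 Single-concentration test at 200 μM inhibitor against human salivary α-amylase (2 nM) with GalG2CNP substrate, 50 mM MES pH 6.0 containing 5 mM Ca(OAc)2, 51.5 mM NaCl, 152 mM NaN3, 37°C. Chloronitrophenol liberation monitored continuously at 400 nm by UV-Vis spectrophotometry.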

Ki [1]: 48 µM
Compound: O=C(/C=C/c1ccccc1)c1ccccc1 [CHALCONE]

IC50 [2]: 2.59 µM
Compound: C[C@H]1O[C@H](O[C@H]2[C@H](O)[C@@H](O)[C@@H](O)O[C@@H]2CO)[C@H](O)[C@@H](O)[C@@H]1NC1=C[C@H](CO)[C@@H](O[C@H]2O[C@H](CO)[C@@H](O[C@H]3O[C@H](CO)[C@@H](O)[C@H](O)[C@H]3O)[C@H](O)[C@H]2O)[C@H](O)[C@H]1O

Compound: O=C(O[C@@H]1Cc2c(O)cc(O)cc2O[C@@H]1c1cc(O)c(O)c(O)c1)c1cc(O)c(O)c(O)c1 [EPIGALOCATECHIN GALLATE]
IC50 [3]: 1400 µM

Ki [4]: 6.1 µM
Compound: COc1cc(/C=C/C(=O)OC[C@H]2O[C@@H](O[C@H]3[C@H](OC4=C(c5cc(O)c(O[C@@H]6OC[C@@H](O[C@@H]7O[C@@H](C)[C@H](O)[C@@H](O)[C@H]7O)[C@H](O)[C@H]6O)c(O)c5)Cc5cc(O)cc(O)c5C4=O)O[C@@H](C)[C@H](O)[C@H]3O)[C@H](O[C@@H]3O[C@H](CO)[C@@H](O)[C@H](O)[C@H]3O)[C@@H](O)[C@@H]2O)ccc1O

Ki [5]: 0.075 µM
Compound: C[C@H]1O[C@H](O[C@H]2[C@H](O)[C@@H](O)[C@@H](O)O[C@@H]2CO)[C@H](O)[C@@H](O)[C@@H]1N[C@H]1C=C(CO)[C@@H](O)[C@H](O)[C@H]1O

Compound: O=C(OC[C@H]1O[C@@H](OC(=O)c2cc(O)c(O)c(O)c2)[C@H](OC(=O)c2cc(O)c(O)c(O)c2)[C@@H](OC(=O)c2cc(O)c(O)c(O)c2)[C@@H]1OC(=O)c1cc(O)c(O)c(O)c1)c1cc(O)c(O)c(O)c1 [PENTAGALLOYL GLUCOSE]
IC50 [6]: 2.35 µM | Ki [7]: 2.6 µM

Ki [8]: 1800 µM
Compound: OC[C@H]1N/C(=N/O)[C@H](O)[C@@H](O)[C@@H]1O[C@H]1O[C@H](CO)[C@@H](O[C@H]2O[C@H](CO)[C@@H](O)[C@H](O)[C@H]2O)[C@H](O)[C@H]1O

inhibition [9]: 95%
Compound: OCC1OC(OC2C(CO)OC(OC3C(O)C(O)C(F)OC3(F)CO)C(O)C2O)C(O)C(O)C1O (centres undefined)

Ki [10]: < 10000 µM | Ki [11]: < 10000 µM
Compound: O=S(=O)(O)O[C@@H](CO)[C@@H](O)CN1C[C@@H](O)[C@H](O)[C@H]1CO

Ki [12]: 0.7 µM
Compound: CC1OC(OC2C(CO)OC(O)C(O)C2O)C(O)C(O)C1NC1C=C(CO)C(OC2OC(CO)C(OC3OC(C)C(NC4C=C(CO)C(O)C(O)C4O)C(O)C3O)C(O)C2O)C(O)C1O (centres undefined)

Ki [4]: 0.008 µM
Compound: C[C@@H]1O[C@@H](O[C@@H]2CO[C@@H](Oc3c(O)cc(C4=C(O[C@@H]5O[C@@H](C)[C@H](O)[C@@H](O)[C@H]5O[C@@H]5O[C@H](COC(=O)/C=C/c6ccc(O)c(O)c6)[C@@H](O)[C@H](O)[C@H]5O[C@@H]5O[C@H](CO)[C@@H](O)[C@H](O)[C@H]5O)C(=O)c5c(O)cc(O)cc5C4)cc3O)[C@H](O)[C@H]2O)[C@H](O)[C@H](O)[C@H]1O

inhibition [13]: inactive
Compound: CC1=NN(c2ccccc2)C(=O)/C1=C(/NNC(=O)c1ccccc1O)c1ccccc1
